Test results taken from ChEMBL document CHEMBL5584302, “Exploration of Hydrazide-Based HDAC8 PROTACs for the Treatment of Hematological Malignancies and Solid Tumors” (J Med Chem, 2024).
Calls of active or inactive are those of the source. No cut-off for these calls is given here.

Experiments:
Jurkat [1] = assay: Effect on IKZF1 level in human Jurkat cells at upto 10 uM by Western blot analysis; assay type: functional, cell-based
Method in brief: (§1)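 Jurkat cells were treated with graded concentrations for 6 h, alongside 10 μM pomalidomide. IKZF1, IKZF3 and GSPT1 were detected by Western blot, with GAPDH as the loading control.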

Jurkat [2] = assay: Effect on IKZF3 level in human Jurkat cells at upto 10 uM by Western blot analysis; assay type: functional, cell-based; method in brief: as §1
Jurkat [3] = assay: Effect on GSPT1 level in human Jurkat cells at upto 10 uM by Western blot analysis; assay type: functional, cell-based; method in brief: as §1
Jurkat [4] = assay: Upregulation of Ac-SMC3 level in human Jurkat cells measured after 6 hrs by Western blot analysis; assay type: functional, cell-based; conditions: dose 0.0001-1 µM
Method in brief: (§2)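 Jurkat cells exposed to the indicated compound concentrations for 6 h. Ac-SMC3 and Ac-HH3 were detected by Western blot with GAPDH as loading control. Bands were quantified by densitometry and normalized to the DMSO-treated group. Data are mean ± SEM of two independent experiments, compared with DMSO by one-way ANOVA.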

Jurkat [5] = assay: Upregulation of Ac-SMC3 level in human Jurkat cells at 1 uM measured after 6 hrs by Western blot analysis; assay type: functional, cell-based; method in brief: as §2
Jurkat [6] = assay: Upregulation of Ac-tubulin level in human Jurkat cells at upto 1 uM measured after 6 hrs by Western blot analysis; assay type: functional, cell-based
Method in brief: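 Jurkat cells were treated for 6 h at the indicated concentrations. Acetylated tubulin was probed by Western blot, with GAPDH as loading control.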

Jurkat [7] = assay: Upregulation of Ac-HH3 level in human Jurkat cells at 1 uM measured after 6 hrs by Western blot analysis; assay type: functional, cell-based; method in brief: as §2
Jurkat [8] = assay: Upregulation of Ac-SMC3 level in human Jurkat cells incubated for 6 hrs by Western blot analysis; assay type: functional, cell-based; conditions: dose <= 1.0 µM; method in brief: as §2
Jurkat [9] = assay: Upregulation of Ac-HH3 level in human Jurkat cells incubated for 6 hrs by Western blot analysis; assay type: functional, cell-based; method in brief: as §2
HCT-116 [10] = assay: Upregulation of Ac-SMC3 level in human HCT-116 cells incubated for 6 hrs by Western blot analysis; assay type: functional, cell-based; conditions: dose 0.004-3.3 µM
Method in brief: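 HCT116 cells were treated 6 h with the indicated concentrations. Ac-SMC3 was measured by Western blot with GAPDH as loading control, quantified by densitometry and normalized to the DMSO group. Data are mean ± SEM from two independent experiments; one-way ANOVA vs DMSO.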

HCT-116 [11] = assay: Upregulation of Ac-HH3 level in human HCT-116 cells incubated for 6 hrs by Western blot analysis; assay type: functional, cell-based; conditions: dose 0.004-3.3 µM
Method in brief: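 HCT116 cells were incubated with graded concentrations for 6 h. Ac-HH3 was detected by Western blot with GAPDH as the loading control, then quantified by densitometry and normalized to DMSO-treated cells. Data are mean ± SEM of two independent experiments, compared against DMSO by one-way ANOVA.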

Jurkat [12] = assay: Upregulation of Ac-HH3 level in human Jurkat cells measured after 24 hrs by Western blot analysis; assay type: functional, cell-based; conditions: dose <= 10000.0 nM
Method in brief: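 Jurkat cells were incubated 24 h with the indicated concentrations. Ac-HH3 was detected by Western blot against a GAPDH loading control, quantified by densitometry and normalized to DMSO-treated cells. Data are mean ± SEM of two independent experiments; one-way ANOVA vs DMSO.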

HCT-116 [13] = assay: Upregulation of Ac-HH3 level in human HCT-116 cells at 0.04 to 3.3 uM measured after 24 hrs by Western blot analysis; assay type: functional, cell-based; conditions: dose 0.04-3.3 µM
THP-1 [14] = assay: Upregulation of Ac-HH3 level in human THP-1 cells at 0.04 to 3.3 uM measured after 24 hrs by Western blot analysis; assay type: functional, cell-based; conditions: dose 0.04-3.3 µM
Method in brief: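 THP-1 cells were exposed to the compound at the indicated concentrations for 24 h, then immunoblotted for Ac-HH3, Ac-SMC3, Ac-tubulin and HDAC8 with GAPDH as loading control. Band intensities were quantified and normalized to the DMSO-treated group. Data are mean ± SEM of two independent experiments, analysed by one-way ANOVA against DMSO.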

Jurkat [15] = assay: Upregulation of AcHH3 level on human Jurkat cells at 0.04 to 10 uM measured after 48 hrs by Western blot analysis; assay type: functional, cell-based; conditions: dose 0.04-10 µM
Jurkat [16] = assay: Upregulation of AcHH4 level on human Jurkat cells at 0.04 to 10 uM measured after 48 hrs by Western blot analysis; assay type: functional, cell-based; conditions: dose 0.04-10 µM
Jurkat [17] = assay: Induction of apoptosis in human Jurkat cells assessed as increase in caspase 3/7 activity incubated for 48 hrs; assay type: functional, cell-based; conditions: dose upper 5.0 µM
HCT-116 [18] = assay: Induction of apoptosis in human HCT-116 cells assessed as increase in caspase 3/7 activity incubated for 48 hrs; assay type: functional, cell-based; conditions: dose 12.5-5 µM
Jurkat [19] = assay: Induction of apoptosis in human Jurkat cells assessed as increase in caspase 3/7 activity at 5 uM incubated for 48 hrs; assay type: functional, cell-based
HCT-116 [20] = assay: Induction of apoptosis in human HCT-116 cells assessed as increase in caspase 3/7 activity at 5 uM incubated for 48 hrs; assay type: functional, cell-based
Jurkat [21] = assay: Induction of apoptosis in human Jurkat cells at 1.1 to 10 uM measured after 24 to 48 hrs by AnnexinV/FITC and PI staining based flow cytometry analysis; assay type: functional, cell-based; conditions: dose 1.1-10 µM, time 24-48 hrs
HCT-116 [22] = assay: Induction of apoptosis in human HCT-116 cells measured after 48 hrs by AnnexinV/FITC and PI staining based flow cytometry analysis; assay type: functional, cell-based; conditions: dose 1.1-10 µM
HCT-116 [23] = assay: Induction of apoptosis in human HCT-116 cells assessed as necrotic cells at 1.1 uM measured after 48 hrs by AnnexinV/FITC and PI staining based flow cytometry analysis (reference value: […]); assay type: functional
Jurkat [24] = assay: Induction of ferroptosis in human Jurkat cells assessed as increase in lipid peroxidation incubated for 24 hrs by BODIPY 581/591 C11 staining based flow cytometry analysis; assay type: functional, cell-based; conditions: dose 0.37-10 µM
HCT-116 [25] = assay: Induction of ferroptosis in human HCT-116 cells assessed as increase in lipid peroxidation at low concentration incubated for 24 hrs by BODIPY 581/591 C11 staining based flow cytometry analysis; assay type: functional, cell-based; conditions: dose 0.37-10 µM
THP-1 [26] = assay: Induction of ferroptosis in human THP-1 cells assessed as increase in lipid peroxidation at 0.37 to 10 uM incubated for 24 hrs by BODIPY 581/591 C11 staining based flow cytometry analysis; assay type: functional, cell-based; conditions: dose 0.37-10 µM
Jurkat [27] = assay: Induction of ferroptosis in human Jurkat cells assessed as increase in lipid peroxidation incubated for 48 hrs by BODIPY 581/591 C11 staining based flow cytometry analysis; assay type: functional, cell-based
Jurkat [28] = assay: Induction of cell death in human Jurkat cells at 5 uM measured after 48 hrs in presence of Z-VAD-FMK by flow cytometry analysis; assay type: functional, cell-based
Jurkat [29] = assay: Induction of cell death in human Jurkat cells at 5 uM measured after 48 hrs in presence of necrostatin-1 by flow cytometry analysis; assay type: functional, cell-based
Jurkat [30] = assay: Induction of cell death in human Jurkat cells at 5 uM measured after 48 hrs in presence of ferrostatin-1 by flow cytometry analysis; assay type: functional, cell-based
Jurkat [31] = assay: Induction of cell death in human Jurkat cells at 5 uM measured after 48 hrs in presence of chloroquine by flow cytometry analysis; assay type: functional, cell-based
Jurkat [32] = assay: Induction of cell cycle arrest in human Jurkat cells assessed as accumulation of cells at G0/G1 phase measured after 48 hrs by PI staining based flow cytometry analysis; assay type: functional; conditions: dose 0.13-3.3 µM
HCT-116 [33] = assay: Induction of cell cycle arrest in human HCT-116 cells assessed as accumulation of cells at G2/M phase measured after 48 hrs by PI staining based flow cytometry analysis; assay type: functional; conditions: dose 0.13-3.3 µM
Jurkat [34] = assay: cells; conditions: Homo sapiens
Jurkat [35] = assay: cells; conditions: Homo sapiens; remark: listed apart in the source
Jurkat [36] = assay: cells; conditions: Homo sapiens; remark: listed apart in the source
Jurkat [37] = assay: cells; conditions: Homo sapiens; remark: listed apart in the source
THP-1 [38] = assay: cells; conditions: Homo sapiens
HCT-116 [39] = assay: cells; conditions: Homo sapiens
A549 = assay: cells; conditions: Homo sapiens

Q: Which Activity (Jurkat [1]) does the source give for CCCCCCNNC(=O)c1ccc(CNC(=O)CN2CCC(c3ccc(NC4CCC(=O)NC4=O)cc3)CC2)cc1 (stereo not given) here?
A: inactive

Q: What about the Activity (Jurkat [2]) of the same molecule?
A: inactive

Q: And the Activity (Jurkat [3])?
A: inactive

Q: And the Activity (Jurkat [4])?
A: Dose-Dependent Effect

Q: And the Activity (Jurkat [5])?
A: Active

Q: And the Activity (Jurkat [6])?
A: inactive

Q: What about the Activity (Jurkat [7]) of the same molecule?
A: Active

Q: What about the Activity (Jurkat [8]) of the same molecule?
A: Dose-Dependent Effect

Q: And the Activity (Jurkat [9])?
A: Dose-Dependent Effect

Q: And the Activity (HCT-116 [10])?
A: Dose-Dependent Effect

Q: What about the Activity (HCT-116 [11]) of the same molecule?
A: Dose-Dependent Effect

Q: What about the Activity (Jurkat [12]) of the same molecule?
A: Dose-Dependent Effect

Q: What about the Activity (HCT-116 [13]) of the same molecule?
A: Active

Q: What about the Activity (THP-1 [14]) of the same molecule?
A: Active

Q: And the Activity (Jurkat [15])?
A: Active

Q: And the Activity (Jurkat [16])?
A: Active

Q: What about the Activity (Jurkat [17]) of the same molecule?
A: Dose-Dependent Effect

Q: And the Activity (HCT-116 [18])?
A: Dose-Dependent Effect

Q: What about the Activity (Jurkat [19]) of the same molecule?
A: Active

Q: What about the Activity (HCT-116 [20]) of the same molecule?
A: Active

Q: What about the Activity (Jurkat [21]) of the same molecule?
A: inactive

Q: And the Activity (HCT-116 [22])?
A: Dose-Dependent Effect

Q: And the Activity (HCT-116 [23])?
A: 4.28%

Q: What about the Activity (Jurkat [24]) of the same molecule?
A: Dose-Dependent Effect

Q: What about the Activity (HCT-116 [25]) of the same molecule?
A: Active

Q: And the Activity (THP-1 [26])?
A: inactive

Q: What about the Activity (Jurkat [27]) of the same molecule?
A: inactive

Q: What about the Activity (Jurkat [28]) of the same molecule?
A: Active

Q: And the Activity (Jurkat [29])?
A: Active

Q: What about the Activity (Jurkat [30]) of the same molecule?
A: Active

Q: What about the Activity (Jurkat [31]) of the same molecule?
A: Active

Q: What about the Activity (Jurkat [32]) of the same molecule?
A: Dose-Dependent Effect

Q: What about the Activity (HCT-116 [33]) of the same molecule?
A: Dose-Dependent Effect

Q: What about the IC50 (Jurkat [34]) of the same molecule?
A: 1500 nM

Q: And the IC50 (Jurkat [35])?
A: 2000 nM

Q: And the IC50 (Jurkat [36])?
A: 2800 nM

Q: What about the IC50 (Jurkat [37]) of the same molecule?
A: 2500 nM

Q: What about the IC50 (THP-1 [38]) of the same molecule?
A: > 33300 nM

Q: And the IC50 (HCT-116 [39])?
A: 3800 nM

Q: What about the IC50 (A549) of the same molecule?
A: 17500 nM
